# Screening results (PubChem BioAssay)
# Most compounds without a hit are left out; they make up all but 2.1% or so of the library.
# PAX8 reporter: lowers PAX8-driven luciferase in RMG-I cells; RMG-I TPO-luciferase reporter, SteadyGlo, 24 h; AID 652154; inhibition, % at 12.6 µM; hit rate 1.2% among 360,000;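 active means mean replicate inhibition at least 60% with every replicate also reaching 60%; inconclusive means only one of the two criteria is met; inactive means mean below 60% and not all replicates reaching 60%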;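 further: luciferase light reporting Pax8 driven TPO promoter activity; plate controls were median of neutral control wells for no effect and mitoxantrone controls for full effect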
# FN deposit inh: fibronectin deposition inhibition. AH1F fibroblasts, Alexa488-fibronectin deposition fluorescence, overnight. AID 743247. hit rate 0.086% among 350,000. inhibition, % at 12.6 µM;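 active means mean inhibition across replicates of 30% or more, regardless of how many single replicates reach that level; inconclusive means mean under 30% yet at least half of replicates reach 30%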;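 further: positive control wells lacked labelled fibronectin entirely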
#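 Material: AH1F fibroblast monolayer depositing Alexa488-labelled fibronectin into matrix / Amount: 10000 AH1F cells per well / Signal: fluorescence 485/525 nm / Medium: DMEM, 2% serum / Compound: single dose, pinned / Incubation: 1 h cell adhesion before compound, then overnight fibronectin incubation / Reagent: Alexa488-FN, 24 nM final / Read-out: inhibition of fibronectin deposition signal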
# EBV LMP1 NFkB: Epstein-Barr LMP1 NF-kappaB reporter inhibition; LMP1-induced NF-kappaB luciferase reporter cells, luminescence; inhibition, % at 12.5 µM; hit rate 0.69% among 350,000; AID 504558; in the data active means inhibition above about 41%; inconclusive means no clear call, values can overlap the other calls;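 further: 0% = neutral control wells and 100% = reference inhibitor control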
# EWS-Fli inh: EWS/Fli transcriptional activity inhibition; A673 NR0B1-luciferase reporter, viability-normalised; inhibition, % at 12.6 µM; hit rate 0.67% among 350,000;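 active means mean inhibition of at least 50% after viability correction, with every replicate also passing that limit; inconclusive means mean reaches 50% but only one of two replicates passes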;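 further: firefly luciferase signal divided by Alamar Blue viability fluorescence both relative to DMSO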
# aSyn UTR inh: MLPCN primary screen, SNCA 5' untranslated region | alpha-synuclein 5'UTR reporter, inhibitor activity | inhibition, % (tested at 7.5 µM) | hit rate 0.82% among 300,000 | AID 1813; in the data active means inhibition above about 60%; inconclusive means no clear call, values can overlap the other calls;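 further: H4 neuroglioblastoma cells stably carrying SNCA 5'UTR luciferase fusion; 0% = DMSO wells and 100% = positive control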
# Shn3 3UTR inh: inhibitors of Schnurri-3 3'UTR reporter in osteoblasts | Clone20 osteoblast Shn3 3'UTR firefly luciferase, 24 h | inhibition, % at 12.5 µM | hit rate 0.52% among 360,000 | AID 588674;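 active means mean inhibition of at least 75% with every replicate also reaching 75%; inconclusive means mean inhibition at least 75% but some replicate below; inactive means mean inhibition below 75%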;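 further: 0% = median of neutral control wells and 100% = pilot-screen positive control compound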
# Numbers without * were called inactive; ? = inconclusive; . = no result shown; ! = not active in a repeat.
SMILES,PAX8 reporter,FN deposit inh,EBV LMP1 NFkB,EWS-Fli inh,aSyn UTR inh,Shn3 3UTR inh
C[C@@H]1CCCCO[C@H](CN(C)S(=O)(=O)c2cn(C)cn2)[C@H](C)CN([C@@H](C)CO)C(=O)c2cc(NC(=O)c3ccncc3)ccc2O1,-23,.,.,-16,.,.
O=C(CSc1nnc(NC(=O)c2ccc(S(=O)(=O)N3CCOCC3)cc2)s1)Nc1ccccc1C(F)(F)F,69*,-2,2,1,5,8
COC(=O)CCC(=O)OC1(C)C(=O)C=C2C=C(C3CC3)N(CC(C)C)C=C2C1=O (stereo unspecified),.,.,.,.,15,.
COc1ccc(-n2nc([N+](=O)[O-])c(=NCCc3ccccc3)n2O)cc1,94*,4,-10,-10,-37,2
COc1cccc(C(=O)NN2c3ccccc3CCc3ccccc32)c1,67*,-4,0,9,6,34
C[C@H](CO)N1C[C@H](C)[C@@H](CN(C)S(=O)(=O)c2ccc(Cl)cc2)OCCCC[C@H](C)Oc2ccc(NS(=O)(=O)c3ccc(F)cc3)cc2C1=O,84*,2,.,-1,.,.
COc1ccc(Cc2nnc(NC(=O)c3c(-c4ccccc4)noc3C)s2)cc1,.,.,53*,.,-3,-1
O=C(NCCc1ccccc1)c1ccccc1Cl,3,7,46*,47,49,7
O=C(c1ccc2c(c1)OCO2)N1CC(=O)N2[C@H](CO)[C@@H](c3ccc(C#Cc4ccccc4)cc3)[C@@H]2C1,.,.,.,8,.,.
CCN(CC(=O)Nc1c(F)cccc1F)C(=O)c1cc([N+](=O)[O-])ccc1N1CCCCC1,80*,5,4,5,58,5
Cc1cc(C)nc(N/N=C/c2ccccc2Cl)n1,-98,-5,.,-62,-88,-36
CCCNC(=O)c1nnsc1S(=O)(=O)c1ccc(Cl)cc1,112*,21,?,13,.,92*
Nn1cnnc1N/N=C\c1ccc(-c2ccccc2[N+](=O)[O-])o1,92*,1,5,-8,-48,-25
CCN1[C@H](C(=O)N2CCc3ccccc3C2)[C@@H](CO)[C@@H]2Cn3c(cccc3=O)[C@@H]21,6,.,.,3,.,.
O=C(CC1CC1)N1CC(=O)N2[C@H](C1)[C@@H](c1ccc(C#Cc3ccccc3)cc1)[C@@H]2CO,.,.,.,-2,.,.
CC(C)(C)NCC(=Cc1ccccc1)C(=O)c1ccccc1,74*,13,87*,57*,.,97*
CCOC(=O)Cc1csc(NC(=O)c2c(O)c3ccccc3n(CC(C)C)c2=O)n1,.,.,9,17,75*,10
O=C(C1CCCC1)N1CC[C@@H]2[C@H]1c1cc(C3=CCCCC3)ccc1N[C@@H]2CO,.,-2,.,.,.,.
CCC1=Nc2cc(C(=O)NCc3cccnc3)ccc2Sc2ccc(C)cc21,27,8,17,65*,20,-9
COCC(=O)Nc1ccc2c(c1)C(=O)N(C)C[C@H](OC)[C@H](C)CN(C(=O)C1CCCC1)[C@H](C)CO2,.,11,.,-18,.,.
C[C@H]1CCCCO[C@H](CN(C)S(=O)(=O)c2ccc(F)cc2)[C@@H](C)CN([C@@H](C)CO)C(=O)c2cc(NC(=O)Nc3ccc(C(F)(F)F)cc3)ccc2O1,59,-13,.,-23,.,.
COc1ccc(S(=O)(=O)N(C)C[C@@H]2Oc3c(NC(=O)Nc4ccc(C(F)(F)F)cc4)cccc3C(=O)N([C@@H](C)CO)C[C@@H]2C)cc1,-33,6,.,-13,.,.
O=C(c1ccccc1)c1ccccc1N1C(=O)C=CC1=O,53,58*,35,2,21,93*
COc1ccc(S(=O)(=O)N(C)C[C@@H]2OCCCC[C@@H](C)Oc3ccc(NS(=O)(=O)c4ccc(F)cc4)cc3C(=O)N([C@@H](C)CO)C[C@H]2C)cc1,-5,9,.,-8,.,.
CC(C)CC#Cc1ccc2c(c1)O[C@H](CN(C)C(=O)c1cnccn1)[C@@H](C)CN([C@H](C)CO)S2(=O)=O,-5,.,.,6,.,.
SMILES,PAX8 reporter,FN deposit inh,EBV LMP1 NFkB,EWS-Fli inh,aSyn UTR inh,Shn3 3UTR inh
Fc1ccccc1/C=C/c1ccc2ccccc2n1,.,.,-2,.,35,11
Cc1cccc(NC(=O)c2onc3c2CCCC3)n1,31,6,31,71*,86*,3
CC(NC(=O)/C(C#N)=C/c1ccc([N+](=O)[O-])o1)c1ccccc1 (stereo unspecified),46,0,-6,69*,-54,94*
C[C@H](CO)N1C[C@H](C)[C@H](CN(C)S(=O)(=O)c2ccc(F)cc2)OCCCC[C@H](C)Oc2ccc(NC(=O)c3ccccc3)cc2C1=O,7,11,.,3,.,.
C[C@@H]1CCCCO[C@H](CN(C)Cc2ccc(Cl)c(Cl)c2)[C@@H](C)CN([C@@H](C)CO)C(=O)c2cc(NC(=O)NC3CCCCC3)ccc2O1,70*,.,.,-1,.,.
COc1ccc2cc(-c3cc(C(=O)O)c4ccccc4n3)ccc2c1,36,10,66*,.,78*,66
CCC1=Nc2cc(C(=O)NCC3CCCO3)ccc2Sc2ccc(Cl)cc21 (stereo unspecified),43,-7,2,57*,-74,13
COc1ccccc1-n1c(-c2ccccc2)c[n+]2c1CCc1ccccc1-2,88*,-3,-3,26,6,90*!
COc1ccccc1NC(=O)N1CCCCN2[C@@H](CO)[C@@H](c3ccc(-c4cccc(C)c4)cc3)[C@@H]2C1,104*,.,.,57*,.,.
CC(C)C[C@@H](CN1CCC[C@H]1CN1C(=O)C(=O)NC[C@@H]1Cc1ccccc1)N1C[C@H](Cc2ccc(O)cc2)N(CC2CCCCCC2)C(=O)C1=O,68*,-17,.,8,.,.
Cc1ccc(C(=O)c2cc([N+](=O)[O-])ccc2N2CCOCC2)c(C)c1,.,.,5,.,98*,33
C[C@@H]1CN([C@@H](C)CO)C(=O)c2cc(NC(=O)Nc3ccc4c(c3)OCO4)ccc2O[C@@H](C)CCCCO[C@@H]1CN(C)S(=O)(=O)c1cn(C)cn1,.,.,.,-56,.,.
CC(C)CC(=NNC(=O)c1ccncc1)c1cc(Cl)ccc1O,.,11,73*,-1,.,85*
CC(/C=N/NC(=O)c1nnn(-c2nonc2N)c1CN(C)C)=C\c1ccco1,15,-3,8,8,-25,-7
C[C@@H]1CN([C@@H](C)CO)C(=O)Cc2cc(NC(=O)Nc3cccc4ccccc34)ccc2O[C@H]1CN(C)S(C)(=O)=O,14,.,.,.,.,.
CC(C)C(=O)N1CCN(c2ccc(NC(=O)c3ccc([N+](=O)[O-])o3)cc2Cl)CC1,88*,37*,-37,61*,.,96*
COc1ccc2c3c([nH]c2c1)[C@@H](CO)N(C(=O)Nc1ccccc1F)CC31CCN(C(=O)c2ccccc2F)CC1,.,.,.,-1,.,.
C[C@H](NC(=O)C[C@@H]1CC[C@H](NC(=O)C2CC2)[C@@H](CO)O1)c1ccccc1,1,1,.,-2,.,.
